Results of several laboratories.
Protocols differ between the studies behind these lines.
Target: Homeodomain-interacting protein kinase 1 (HIPK1, Homo sapiens, UniProt Q86Z02)

`C=CC(=O)N1CCC([C@@H]2CCNc3c(C(N)=O)c(-c4ccc(Oc5ccccc5)cc4)nn32)CC1` has an inhibition of 26% (enzyme activity, inhibitor; 1 µM).
For `C[C@H]1CC[C@H](n2c3cnccc3c3cnc(Nc4ccc5c(n4)CCN(C(=O)CO)C5)nc32)CC1`, the remaining binding was 45% (binding, competition with immobilised ligand; 1 µM).
For `C1=C/COCc2cc(ccc2OCCN2CCCC2)Nc2nccc(n2)-c2cccc(c2)COC/1`, the remaining binding was 6.7% (binding; 0.1 µM).
`COc1ccc2oc(-c3ccc4nc(N)oc4c3)c/c(=N\c3ccccc3NC(=O)CCN)c2c1` gave a remaining binding of 103% (binding; 1 µM).
`Cc1ccc(NC(=O)c2ccnc(C(F)(F)F)c2)cc1-c1cc(OCCO)nc(N2CCOCC2)c1` gave a remaining binding of 93% (binding, competition with immobilised ligand; 1 µM).
`CCCCC(=O)Nc1ccc(-c2ccc3ncn(CCC)c(=O)c3c2)cn1` has a remaining binding of 88% (binding, competition with immobilised ligand; 0.5 µM).
`C#Cc1cc(-c2cc(Nc3nc(N[C@@H](C)c4ccc(F)cn4)ncc3Cl)n[nH]2)ccc1C=O` has an inhibition of 22.6% (enzyme activity, inhibitor; 0.2 µM).
`C=CC(=O)N1CCC[C@@H](n2nc(-c3ccc(Oc4ccccc4)cc3)c3c(N)ncnc32)C1` gave an inhibition of 22% (enzyme activity, inhibitor; 1 µM).
